Assay results reported in ChEMBL document CHEMBL5154695, “Design, synthesis and biological evaluation of P2-modified proline analogues targeting the HtrA serine protease in Chlamydia” (Eur J Med Chem, 2022).
Active and inactive are the calls of the source.

Columns and labels:
[1] = target: T1, Probable periplasmic serine endoprotease DegP-like (Chlamydia trachomatis, UniProt P18584); assay: Inhibition of recombinant Chlamydia trachomatis HtrA serine protease using MeOCoum-ENLHLPLPI1F-D as substrate measured after 30 mins
T1 sequence (P18584 whole entry): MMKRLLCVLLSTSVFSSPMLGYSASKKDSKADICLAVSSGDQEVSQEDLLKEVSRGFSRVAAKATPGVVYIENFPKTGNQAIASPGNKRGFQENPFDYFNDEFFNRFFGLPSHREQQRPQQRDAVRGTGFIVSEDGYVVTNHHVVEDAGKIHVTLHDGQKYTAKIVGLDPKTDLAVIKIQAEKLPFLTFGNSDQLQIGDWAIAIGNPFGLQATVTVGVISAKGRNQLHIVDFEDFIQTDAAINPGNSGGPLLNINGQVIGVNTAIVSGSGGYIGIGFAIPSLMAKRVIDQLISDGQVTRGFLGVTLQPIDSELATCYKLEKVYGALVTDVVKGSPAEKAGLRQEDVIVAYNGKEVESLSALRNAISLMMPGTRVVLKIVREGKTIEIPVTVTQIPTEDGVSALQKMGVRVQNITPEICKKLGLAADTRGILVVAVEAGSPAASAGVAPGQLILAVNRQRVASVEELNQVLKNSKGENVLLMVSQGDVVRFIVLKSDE

[2] = target: T2, Probable periplasmic serine endoprotease DegP-like (Chlamydia trachomatis) (UniProt P18584); assay: Potency index, ratio of JO146 IC50 to test compound IC50 for inhibition of recombinant Chlamydia trachomatis HtrA serine protease using MeOCoum-ENLHLPLPI1F-D as substrate measured after 30 mins
T2 sequence (whole entry): T1 sequence (P18584 whole entry)

[3] = tested on: HEp-2; assay: Cytotoxicity against human HEp-2 cells assessed as loss of cell integrity by measuring cytosolic LDH release at 25 to 100 uM […] by LDH assay; assay type: toxicity, cell-based; conditions: hep-2, 100 µM, dose 25-100 µM
Outline: (§1)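 HEp-2 cells at 5000/well, dosed 24 h after plating with 25 or 100 µM, 1% v/v DMSO or medium, triplicate; after 8 h treatment supernatant taken, incubated 30 min with CytoTox reagent then stop solution, A490 read; maximum release from untreated cells lysed with 0.8% v/v Triton X-100 45 min before harvest; extracellular LDH as % of maximum; n = 3.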

[4] = tested on: Chlamydia trachomatis; assay: Antibacterial activity against Chlamydia trachomatis D/UW-3/Cx infected in human HEp-2 cells assessed as reduction in bacterial titer below threshold at 50 uM administered at 16 hrs post infection and measured 44 hrs post infection; assay type: functional, organism-based; conditions: time 28.0 hrs
Outline: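 C. trachomatis D (D/UW-3/Cx) in monolayers seeded 20,000 cells/well 24 h before infection; synchronised at 500 × g, 28 °C, 30 min; treated at 16 h PI (25, 50, 100 µM, triplicate) beside 1% v/v DMSO and media controls; harvested 44 h PI, passaged onto fresh monolayers, fixed, stained; IFU/mL compared against limit of detection.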

[5] = tested on: Chlamydia pecorum; assay: Antibacterial activity against Chlamydia pecorum MC/MarsBar infected in human HEp-2 cells assessed as reduction in bacterial titre at 25 uM administered at 16 hrs post infection and measured 44 hrs post infection; assay type: functional, organism-based; conditions: time 28.0 hrs
[6] = tested on: HEp-2; assay: Cytotoxicity against human HEp-2 cells assessed as reduction in cell viability by measuring MTS reduction at 25 uM measured after 24 hrs by MTS assay relative to control; assay type: toxicity, cell-based; conditions: hep-2, 24 h
Outline: (§2)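 HEp-2 cells plated at 5000/well, treated 24 h after plating with 25 or 100 µM inhibitor, 1% v/v DMSO or medium alone, triplicate; after 24 h exposure, MTS/PMS added for 4 h and A490 read; viability expressed relative to DMSO control; mean ± SEM, n = 3.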

[7] = tested on: HEp-2; assay: Cytotoxicity against human HEp-2 cells assessed as reduction in cell viability measured after 24 hrs by MTS assay; assay type: toxicity, cell-based; conditions: hep-2, 24 h; outline: as §2
[8] = Cytotoxicity against human HEp-2 cells assessed as cell viability at 25 to 100 uM measured after 24 hrs by MTS assay relative to control; assay type: toxicity, cell-based; conditions: dose 25-100 µM, read-out: Activity; outline: as §2
[9] = tested on: HEp-2; assay: Cytotoxicity against human HEp-2 cells assessed as loss of cell integrity by measuring cytosolic LDH release at 25 to 100 uM […] by LDH assay relative to control; assay type: toxicity, cell-based; conditions: hep-2, 100 µM, dose 25-100 µM; outline: as §1
[10] = tested on: Chlamydia trachomatis; assay: Antibacterial activity against Chlamydia trachomatis D/UW-3/Cx infected in human HEp-2 cells assessed as reduction in bacterial titer at 25 to 100 uM administered at 16 hrs post infection and measured 44 hrs post infection; assay type: functional, organism-based; conditions: dose 25-100 µM, time 28.0 hrs
[11] = tested on: Chlamydia pecorum; assay: Antibacterial activity against Chlamydia pecorum MC/MarsBar infected in human HEp-2 cells assessed as reduction in bacterial titre at 25 to 100 uM administered at 16 hrs post infection and measured 44 hrs post infection; assay type: functional, organism-based; conditions: dose 25-100 µM, time 28.0 hrs
[12] = Cytotoxicity against human HEp-2 cells assessed as cell viability at 100 uM measured after 24 hrs by MTS assay relative to control; assay type: toxicity, cell-based; conditions: read-out: Activity; outline: as §2
[13] = tested on: HEp-2; assay: Cytotoxicity against human HEp-2 cells assessed as loss of cell integrity by measuring cytosolic LDH release at 100 uM […] by LDH assay; assay type: toxicity, cell-based; conditions: hep-2, 100 µM; outline: as §1

Compound | IC50 [1] | Activity [3] | Activity [6] | Activity [7] | other results
CC(C)C(NC(=O)[C@@H]1CCCN1C(=O)[C@@H](NC(=O)OC(C)(C)C)C(C)C)P(=O)(Oc1ccccc1)Oc1ccccc1 (some centres not stated) | 21.9 µM |  |  |  | 
CC(C)C(NC(=O)[C@@H]1CCCN1C(=O)[C@@H](NC(=O)OC(C)(C)C)C(C)(C)C)P(=O)(Oc1ccccc1)Oc1ccccc1 (some centres not stated) | 15.9 µM |  |  |  | Ratio IC50 [2]: 1.38
CC(C)C(NC(=O)[C@@H]1C[C@@H](c2ccccc2)CN1C(=O)[C@@H](NC(=O)OC(C)(C)C)C(C)(C)C)P(=O)(Oc1ccccc1)Oc1ccccc1 (mixture of isomers) | 59.5 µM | Non-Toxic | < 30% |  | Activity [4]: Active; Activity [5]: Active
CC(C)C(NC(=O)[C@@H]1C[C@@H](OC(=O)CN)CN1C(=O)[C@@H](NC(=O)OC(C)(C)C)C(C)(C)C)P(=O)(Oc1ccccc1)Oc1ccccc1 (mixture of isomers) | 13.9 µM | Non-Toxic | < 30% |  | 
CC(C)C(NC(=O)[C@@H]1C[C@@H](n2cc(C(N)=O)nn2)CN1C(=O)[C@@H](NC(=O)OC(C)(C)C)C(C)(C)C)P(=O)(Oc1ccccc1)Oc1ccccc1 (mixture of isomers) |  |  |  | Non-Toxic | 
CC(C)C(NC(=O)[C@@H]1C[C@@H](C2CCCCC2)CN1C(=O)[C@@H](NC(=O)OC(C)(C)C)C(C)(C)C)P(=O)(Oc1ccccc1)Oc1ccccc1 (mixture of isomers) | 163 µM |  |  |  | Activity [4]: Active; Activity [5]: Active; viability at 24 h, up to 100 µM [8]: 10%; Activity [9]: 80%
CC(C)C(NC(=O)[C@@H]1C[C@@H](n2nnc(O)c2O)CN1C(=O)[C@@H](NC(=O)OC(C)(C)C)C(C)(C)C)P(=O)(Oc1ccccc1)Oc1ccccc1 (mixture of isomers) |  |  |  | Non-Toxic | 
CC(C)C(NC(=O)[C@@H]1C[C@@H](n2cc(CO)nn2)CN1C(=O)[C@@H](NC(=O)OC(C)(C)C)C(C)(C)C)P(=O)(Oc1ccccc1)Oc1ccccc1 (mixture of isomers) | 79.7 µM |  |  | Non-Toxic | Activity [10]: Active
CC(C)C(NC(=O)[C@@H]1C[C@@H](n2nncc2C(C)(C)O)CN1C(=O)[C@@H](NC(=O)OC(C)(C)C)C(C)(C)C)P(=O)(Oc1ccccc1)Oc1ccccc1 (mixture of isomers) | 95.7 µM |  |  | Non-Toxic | Activity [10]: Active
CC(C)C(NC(=O)[C@@H]1C[C@H](n2nncc2C(C)(C)O)CN1C(=O)[C@@H](NC(=O)OC(C)(C)C)C(C)(C)C)P(=O)(Oc1ccccc1)Oc1ccccc1 (mixture of isomers) | 30.3 µM |  |  | Non-Toxic | Activity [10]: Active; Activity [11]: Active
CC(C)C(NC(=O)[C@@H]1C[C@@H](n2cc(C(C)(C)O)nn2)CN1C(=O)[C@@H](NC(=O)OC(C)(C)C)C(C)(C)C)P(=O)(Oc1ccccc1)Oc1ccccc1 (mixture of isomers) | 71.6 µM |  |  | Non-Toxic | 
CC(C)C(NC(=O)[C@@H]1C[C@@H](n2nncc2C(N)=O)CN1C(=O)[C@@H](NC(=O)OC(C)(C)C)C(C)(C)C)P(=O)(Oc1ccccc1)Oc1ccccc1 (mixture of isomers) |  |  |  | Non-Toxic | Activity [10]: Active; Activity [11]: Active
CC(C)C(NC(=O)[C@@H]1C[C@@H](O)CN1C(=O)[C@@H](NC(=O)OC(C)(C)C)C(C)(C)C)P(=O)(Oc1ccccc1)Oc1ccccc1 (mixture of isomers) | 14.2 µM | Non-Toxic | < 30% |  | 
CC(=O)O[C@@H]1C[C@@H](C(=O)NC(C(C)C)P(=O)(Oc2ccccc2)Oc2ccccc2)N(C(=O)[C@@H](NC(=O)OC(C)(C)C)C(C)(C)C)C1 (mixture of isomers) | 3.86 µM | Non-Toxic | < 30% |  | Activity [4]: Active; Activity [5]: Active
CC(C)C(NC(=O)[C@@H]1C[C@H](O)CN1C(=O)[C@@H](NC(=O)OC(C)(C)C)C(C)(C)C)P(=O)(Oc1ccccc1)Oc1ccccc1 (mixture of isomers) | 48.7 µM | Non-Toxic | < 30% |  | 
CC(C)C(NC(=O)[C@@H]1C[C@H](n2nnc(O)c2O)CN1C(=O)[C@@H](NC(=O)OC(C)(C)C)C(C)(C)C)P(=O)(Oc1ccccc1)Oc1ccccc1 (mixture of isomers) | 23 µM |  |  | Non-Toxic | 
CC(C)C(NC(=O)[C@@H]1C[C@H](n2cc(CO)nn2)CN1C(=O)[C@@H](NC(=O)OC(C)(C)C)C(C)(C)C)P(=O)(Oc1ccccc1)Oc1ccccc1 (mixture of isomers) |  |  |  | Non-Toxic | 
CC(C)C(NC(=O)[C@@H]1C[C@@H](OC(=O)CCN)CN1C(=O)[C@@H](NC(=O)OC(C)(C)C)C(C)(C)C)P(=O)(Oc1ccccc1)Oc1ccccc1 (mixture of isomers) | 15.3 µM | Non-Toxic | < 30% |  | 
CC(C)C(NC(=O)[C@@H]1CCCCN1C(=O)[C@@H](NC(=O)OC(C)(C)C)C(C)(C)C)P(=O)(Oc1ccccc1)Oc1ccccc1 (mixture of isomers) | 81.8 µM | Non-Toxic | < 30% |  | Activity [4]: Active; viability at 24 h, 100 µM [12]: 50%; Activity [5]: Active; Activity [13]: Non-Toxic
